rRNA inh HTS: selective bacterial rRNA inhibition in E. coli; 350,000 tested, 1.6% active; E. coli WT GFP vs humanized-ribosome RFP mutants, fluorescence, 24 h; stronger effect = lower value; DMSO median 0, no signal -100; GFP signal change (wild-type ribosome), % (test concentration not listed);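 active = significant combined selectivity score with lowered wild-type GFP, culture density cut under 30%, mutant RFP and density less affected; inactive = any of these conditions unmet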
ARNT TACC3 PPI: disrupts binding between human ARNT and TACC3; Q9Y6A5; AlphaScreen His-ARNT PAS-B/GST-TACC3 binding, luminescence; TACC3 fragment carries E629A point mutation; inhibition, % at 9.99 µM; 390,000 tested, 0.66% active; AID 623870;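 active = mean inhibition of replicates at least 50% and at least half of replicates each reaching 50%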;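 note: 0% = complete ARNT plus TACC3 wells and 100% = ARNT alone without TACC3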
PGC1a acetyl inh: modulators of PGC1a acetylation; U2OS PGC1a acetylation, AlphaScreen anti-acetyl-lysine; with virally co-expressed GCN5 acetyltransferase; 350,000 tested, 0.17% active; inhibition, % at 15.6 µM;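 active = every replicate shows inhibition of at least 40%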;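 note: 0% = neutral control wells and 100% = positive control wells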
S100A4 MyoIIA: blocks human S100A4 binding to myosin IIA peptide; S100A4/TAMRA-MyoIIA peptide fluorescence polarization; AID 652163; 360,000 tested, 0.14% active; inhibition, % at 10.7 µM;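 active = mean inhibition of at least 70% across replicates, with every replicate also reaching that level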
Target sequence (P26447 whole entry, looked up): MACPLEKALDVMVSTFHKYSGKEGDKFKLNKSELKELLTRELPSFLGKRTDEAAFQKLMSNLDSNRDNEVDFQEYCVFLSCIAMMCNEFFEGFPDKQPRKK
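Material: S100A4 monomer protein / Buffer or medium: 50 mM HEPES pH 7.2, 10 mM CaCl2, 100 mM KCl / Times: 5 min incubation before reading / Benchmarks: neutral control DMSO, positive control TFP / Reagent: labelled myosin peptide probe, 5 nM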
Casp6 inh: blocks human caspase-6 cleavage activity; 350,000 tested, 0.53% active; inhibition, % at 12.5 µM; purified caspase-6, Z-VEID-R110 cleavage fluorescence;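 active = mean inhibition across replicates at least about 35%, with every replicate also reaching that limit, limit read from the data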;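 note: 0% = median of neutral control wells and 100% = no fluorescence left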
Target sequence (P55212 24-179 limits assumed): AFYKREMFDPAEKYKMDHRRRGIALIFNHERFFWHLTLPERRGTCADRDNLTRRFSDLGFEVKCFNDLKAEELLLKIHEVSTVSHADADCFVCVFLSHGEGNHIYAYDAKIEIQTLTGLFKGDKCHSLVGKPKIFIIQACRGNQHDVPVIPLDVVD
Target sequence (P55212 194-293 limits assumed): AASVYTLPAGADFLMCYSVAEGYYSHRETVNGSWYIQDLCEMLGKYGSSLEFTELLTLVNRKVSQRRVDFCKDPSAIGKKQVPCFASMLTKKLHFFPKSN
ERAP1 HTS inh: inhibitors of human ERAP1 aminopeptidase; 340,000 tested, 0.15% active; AID 652197; inhibition, % at 10.7 µM; Q9NZ08; recombinant ERAP1, Leu-AMC fluorescence, 60 min;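 active = mean replicate inhibition of at least 30%, or all replicates individually reaching that 30% level; inactive = mean below 30% and not every replicate reaching it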;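 note: 0% = neutral control wells and 100% = L-leucinethiol positive control wells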
The depositor's hits bear a star; · = no result given; + = active, no number; ! = not confirmed by another sample. Hits are enriched below; roughly 2.4% of the tested compounds scored in any of these assays.

SMILES	rRNA inh HTS	ARNT TACC3 PPI	PGC1a acetyl inh	S100A4 MyoIIA	Casp6 inh	ERAP1 HTS inh
OC(CNCc1ccccn1)c1ccccc1 (stereo unspecified)	19	48*	·	-3	-3	-3
C[C@H](CO)N1C[C@H](C)[C@@H](CN(C)Cc2cncnc2)Oc2cc(/C=C/c3ccccc3)ccc2S1(=O)=O	-10	12	4	9	-2	-1
CCN1CCN(CCNC(=O)c2cc(Cl)c(NC(=O)C3=C(C)OCCS3)cc2OC)CC1	-2	-1	-10	126*	-31	-1
COc1ccc2c3c([nH]c2c1)[C@H](CO)N(C(=O)c1ccccn1)CC31CN(C(=O)C2CCCCC2)C1	0	·	-1	·	·	·
Cc1ccccc1N1C(=O)Cc2ccccc2C1=O	4	·	-4	-1	54*	4
COCC(=O)N1[C@@H](CO)[C@H](c2ccccc2)C12CN(C(=O)c1cccnc1)C2	4	·	·	·	·	·
CCCCSc1nnc(C)c(=O)[nH]1	4	-1	-1	2	1	4
CC(=O)N(C)C[C@H]1Oc2ncc(-c3ccc(C)cc3)cc2C(=O)N([C@@H](C)CO)C[C@H]1C	2	1	3	-10	0	3
Cc1csc(=O)n1CC(=O)OCc1nnc(-c2ccc(Cl)cc2)o1	3	2	1	+	-1	1
COc1ccc(CN(C)C[C@H]2OCCCC[C@@H](C)Oc3ccc(NC(=O)Nc4ccc(OC)cc4)cc3C(=O)N([C@@H](C)CO)C[C@H]2C)cc1	2	13	-22	13	-1	-1
CN(C)CC#Cc1ccc([C@@H]2[C@@H](CO)N3C(=O)CN(C(=O)c4cccnc4)C[C@@H]23)cc1	3	·	9	-1	3	3
C[C@@H]1CN([C@@H](C)CO)C(=O)c2cc(NC(=O)CCCN(C)C)ccc2O[C@@H](C)CCCCO[C@@H]1CN(C)C	4	·	3	·	·	·
NNc1ccc(S(=O)(=O)N2CCCCC2)cn1	8	54*	6	-15	-2	-3
COC(=O)c1ccc(OCC2c3cc(OC)c(OC)cc3CCN2C(C)=O)cc1 (stereo unspecified)	8	2	33	4	1	2
CCCCn1c(N)c(N(CCOC)C(=O)c2cc(-c3ccc(OC)c(OC)c3)nc3ccccc23)c(=O)[nH]c1=O	1	-4	·	-2	-3	37*
COc1ccc(C(=O)N(c2ccccc2)c2nccc3ccccc23)cc1OC	-19*	7	-9	1	-1	·
COc1cccc(C(=O)Nc2ccc3c(c2)OC[C@H](C)N(CCc2ccccc2)C[C@@H](C)[C@@H](OC)CN(C)C3=O)c1	-25*!	-4	-1	-1	-3	1
COc1ccc(NC(=O)Nc2cccc3c2O[C@@H](CN(C)S(C)(=O)=O)[C@H](C)CN([C@H](C)CO)C3=O)cc1	-2	-1	7	6	2	2
Cc1cc[n+](C(C)C(=O)c2ccc(Cl)cc2)cc1 (stereo unspecified)	10	56*	8	2	-9	-2
CCN1CCN(c2nc(-c3ccccn3)nc3ccccc23)CC1	·	46*	9	·	·	·
CCOC(=O)Nc1ccc(C(=O)Oc2ccccc2)c(O)c1	-32*	-3	10	2	2	1
CCOC(=O)c1c2c(n(Cc3ccccc3)c1C)C(=O)C(=O)c1ccccc1-2	-42	0	·	2	12	-1
C/C(=N\Nc1ccc(C(=O)O)cc1)c1ccc(Br)cc1	-5	-5	-12	-6	43*	·
C[C@H]1CN([C@@H](C)CO)C(=O)Cc2cc(NS(=O)(=O)c3ccccc3)ccc2O[C@H]1CN(C)S(=O)(=O)c1cn(C)cn1	-1	7	0	17	0	-1
Cc1nn(-c2ccccc2)c(Cl)c1/C=C1\SC(=S)N(CCCCCC(=O)O)C1=O	-32*	1	2	-5	5	-11
SMILES	rRNA inh HTS	ARNT TACC3 PPI	PGC1a acetyl inh	S100A4 MyoIIA	Casp6 inh	ERAP1 HTS inh
O=C(Nc1ccncc1)Nc1cccc(C(F)(F)F)c1	-53	-4	·	-5	3	-1
FC(F)(F)c1ccc(-c2nnc(-c3ccccn3)c(-c3ccccn3)n2)nc1	-15	12	-2	-2	1	-3
Cc1ccsc1/C=N/NC(=O)c1cccc(S(=O)(=O)Nc2ccccc2Cl)c1	·	-14	·	1	2	18
CCC(=O)N1[C@H](C(=O)NC2CCCCC2)[C@@H](CO)[C@@H]2Cn3c(cccc3=O)[C@@H]21	1	-3	·	1	2	0
CCC(C)NCCOCCOc1ccc(Cl)c(C)c1C (stereo unspecified)	·	-10	·	-9	-3	15
COc1cc(/C=C2/SC(=S)N(CC(=O)O)C2=O)ccc1OC(=O)c1ccco1	3	·	·	-5	11	56*
Cc1sc2nc(CN3CCCC3)nc(N3CCN(S(=O)(=O)c4cccc(F)c4)CC3)c2c1C	-1	5	12	-6	0	5
CCc1ccc2c(CN3CCC(C(=O)OC)CC3)cc(=O)oc2c1	-22*	0	-1	-10	-1	0
Cc1nc(N)sc1-c1csc(Nc2cccc(C(=O)O)c2)n1	12	52*	-8	-13	20	-19
COc1ccc(NS(=O)(=O)c2cc([N+](=O)[O-])ccc2N/N=C/c2c(C)[nH]c3ccccc23)cc1	15	-2	24	-7	-2	4
COc1ccc(C2C(C(=O)c3cccs3)=C(O)C(=O)N2c2cccc(C)n2)cc1OC (stereo unspecified)	·	-5	·	-3	2	4
CCOCCCNC(=O)C(NC(=O)c1ccccn1)c1ccc(C)cc1 (stereo unspecified)	·	-1	0	·	·	·
COc1ccc(NS(=O)(=O)c2ccc(NC(=O)c3ccccc3Br)cc2)nn1	-26*	-1	2	4	-1	9
COc1ccc(-c2cc(-c3ccco3)[nH]c(=O)c2C#N)cc1OC	21	2	4	-5	38*	3
Fc1ccc(CNC(=S)NCc2ccc(F)cc2)cc1	-31*	2	87*	2	0	-1
Cc1ccc(C)c2c1cc(C)c1nnc(SCC(=O)c3cccs3)n12	·	2	·	·	·	·
Cc1cc(Cc2ccc(N)c(C)c2)ccc1N	6	-8	-7	-1	-1	2
CC(C)OC(=O)N(C)C[C@H]1OCc2ccccc2-c2c(n(C)c3ccccc23)C(=O)N([C@@H](C)CO)C[C@@H]1C	-4	10	3	-7	4	0
O=C(O)C[C@@H]1C[C@@H]2c3cc(NC(=O)Nc4ccc(C(F)(F)F)cc4)ccc3O[C@@H]2[C@H](CO)O1	0	5	4	6	4	0
Cc1ccccc1S(=O)(=O)N1C[C@H](O)COC[C@@H]2O[C@@H](CC(=O)NCc3ccccc3Cl)CC[C@H]21	-1	3	0	115*	0	-2
O=[N+]([O-])c1c(Nc2cccc(O)c2)cc(Cl)c2nonc12	-45*	4	·	-1	7	17

Source: PubChem BioAssay (Broad Institute)
